Broadly, the IC50 is the concentration that gives 50% inhibition. Read a high IC50 as weaker potency. One may read the T/C as the ratio of treated to control. As usually defined, the half-life is how long it takes for the measured level to halve.

Consider 13 compounds from ChEMBL document CHEMBL1275348, “Design, synthesis, and evaluation of duocarmycin O-amino phenol prodrugs subject to tunable reductive activation” (J Med Chem, 2010).

In series [1] the test system is L1210. Put plainly: Cytotoxicity against mouse L1210 cells. Type of series: functional, cell-based.
Series [2] relates to L1210. Briefly: Antitumor activity against mouse L1210 cells xenografted in DBA/2J mouse assessed as mean survival period at 100 mg/kg, ip administered 3 times on day 1, 5 and 9 postimplantation. Format: functional. As to conditions: route intraperitoneal. The procedure, abridged:
(§1)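 Syngeneic L1210 leukemia cells (1 × 10^6) were injected i.p. into DBA/2J mice on day 0. Ten mice were randomly assigned per treatment or vehicle group. Compounds were formulated in 30% DMSO plus 0.7% glucose solution and injected i.p. on days 1, 5 and 9. Animals were monitored daily and weighed three times weekly, with the study running 120 days.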

For series [3], the system named is L1210. Put plainly: Antitumor activity against mouse L1210 cells xenografted in DBA/2J mouse assessed as mean survival period at 50 mg/kg, ip administered 3 times on day 1, 5 and 9 postimplantation. Format: functional. As to conditions: route intraperitoneal. The procedure, abridged: as §1
Series [4] has as its system L1210. Put plainly: Antitumor activity against mouse L1210 cells xenografted in DBA/2J mouse assessed as mean survival period at 250 mg/kg, ip administered 3 times on day 1, 5 and 9 postimplantation. To be noted: route intraperitoneal. Format: functional. The procedure, abridged:
as §1

The subject of series [5] is L1210. Briefly: Antitumor activity against mouse L1210 cells xenografted in DBA/2J mouse assessed as mean survival period at 500 mg/kg, ip administered 3 times on day 1, 5 and 9 postimplantation. Format: functional. To be noted: route intraperitoneal. The procedure, abridged:
as §1

The test system of series [6] is L1210. Put plainly: Antitumor activity against mouse L1210 cells xenografted in DBA/2J mouse at 50 mg/kg, ip administered 3 times on day 1, 5 and 9 postimplantation relative to control. Format: functional. As to conditions: route intraperitoneal. The procedure, abridged:
as §1

Series [7] deals with L1210. Briefly: Antitumor activity against mouse L1210 cells xenografted in DBA/2J mouse at 250 mg/kg, ip administered 3 times on day 1, 5 and 9 postimplantation relative to control. Type of series: functional. As to conditions: route intraperitoneal. In outline: as §1
Series [8] concerns L1210. Put plainly: Antitumor activity against mouse L1210 cells xenografted in DBA/2J mouse at 500 mg/kg, ip administered 3 times on day 1, 5 and 9 postimplantation relative to control. Format: functional. To be noted: route intraperitoneal. The procedure, abridged:
as §1

In series [9] the test system is L1210. Briefly: Antitumor activity against mouse L1210 cells xenografted in DBA/2J mouse assessed as survival at 50 mg/kg, ip administered 3 times on day 1, 5 and 9 postimplantation. Type of series: functional, organism-based. In outline: as §1
The subject of series [10] is L1210. Briefly: Antitumor activity against mouse L1210 cells xenografted in DBA/2J mouse assessed as survival at 100 mg/kg, ip administered 3 times on day 1, 5 and 9 postimplantation. Format: functional, organism-based. The procedure, abridged: as §1
Series [11] has as its system L1210. Put plainly: Antitumor activity against mouse L1210 cells xenografted in DBA/2J mouse at 100 ug/kg, ip administered 3 times on day 1, 5 and 9 postimplantation relative to control. To be noted: route intraperitoneal.
The test system of series [12] is L1210. Briefly: Antitumor activity against mouse L1210 cells xenografted in DBA/2J mouse assessed as mean survival period at 10 mg/kg, ip administered 3 times on day 1, 5 and 9 postimplantation. Type of series: functional. As to conditions: route intraperitoneal. In outline: as §1
In series [13] the test system is L1210. Put plainly: Antitumor activity against mouse L1210 cells xenografted in DBA/2J mouse assessed as mean survival period at 30 mg/kg, ip administered 3 times on day 1, 5 and 9 postimplantation. Format: functional. As to conditions: route intraperitoneal. The procedure, abridged: as §1
For series [14], the system named is L1210. Briefly: Antitumor activity against mouse L1210 cells xenografted in DBA/2J mouse assessed as mean survival period at 60 mg/kg, ip administered 3 times on day 1, 5 and 9 postimplantation. Type of series: functional. As to conditions: route intraperitoneal. In outline: as §1
Series [15] has as its system L1210. Put plainly: Antitumor activity against mouse L1210 cells xenografted in DBA/2J mouse at 10 mg/kg, ip administered 3 times on day 1, 5 and 9 postimplantation relative to control. Format: functional. As to conditions: route intraperitoneal. In outline:
(§2)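 DBA/2J mice received syngeneic L1210 cells (1 × 10^6) i.p. on day 0. Groups of ten mice were randomised to drug or vehicle. Dosing was i.p. on days 1, 5 and 9 in 30% DMSO plus 0.7% glucose solution. Animals were checked daily and weighed three times per week. The study ran 120 days, with survival compared against untreated controls.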

For series [16], the system named is L1210. Briefly: Antitumor activity against mouse L1210 cells xenografted in DBA/2J mouse at 30 mg/kg, ip administered 3 times on day 1, 5 and 9 postimplantation relative to control. Format: functional. To be noted: route intraperitoneal. In outline:
as §2

Series [17] concerns L1210. Put plainly: Antitumor activity against mouse L1210 cells xenografted in DBA/2J mouse at 60 ug/kg, ip administered 3 times on day 1, 5 and 9 postimplantation relative to control. To be noted: route intraperitoneal.
In series [18] the test system is L1210. Briefly: Antitumor activity against mouse L1210 cells xenografted in DBA/2J mouse assessed as mean survival period at 200 mg/kg, ip administered 3 times on day 1, 5 and 9 postimplantation. To be noted: route intraperitoneal. Type of series: functional. In outline: as §1
Series [19] concerns L1210. Briefly: Antitumor activity against mouse L1210 cells xenografted in DBA/2J mouse at 200 mg/kg, ip administered 3 times on day 1, 5 and 9 postimplantation relative to control. Type of series: functional. As to conditions: route intraperitoneal. The procedure, abridged:
as §1

Series [20] has as its system L1210. Put plainly: Antitumor activity against mouse L1210 cells xenografted in DBA/2J mouse assessed as survival at 10 mg/kg, ip administered 3 times on day 1, 5 and 9 postimplantation. Type of series: functional, organism-based. In outline: as §1
The test system of series [21] is L1210. Briefly: Antitumor activity against mouse L1210 cells xenografted in DBA/2J mouse assessed as survival at 30 mg/kg, ip administered 3 times on day 1, 5 and 9 postimplantation. Format: functional, organism-based. In outline:
as §1

Series [22] deals with L1210. Put plainly: Antitumor activity against mouse L1210 cells xenografted in DBA/2J mouse assessed as survival at 60 mg/kg, ip administered 3 times on day 1, 5 and 9 postimplantation. Format: functional, organism-based. The procedure, abridged:
as §1

Series [23] relates to L1210. Put plainly: Antitumor activity against mouse L1210 cells xenografted in DBA/2J mouse assessed as survival at 200 mg/kg, ip administered 3 times on day 1, 5 and 9 postimplantation. Format: functional, organism-based. In outline: as §1
Series [24] in a line: Chemical stability of the compound in phosphate buffer of pH 7 assessed as half life. Type of series: physicochemical. In outline: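 The compound was held in pH 7.0 phosphate buffer for up to 72 h. Cleavage was followed as release of CBI-indole2, and the half-life was estimated from this.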

Structures are written as SMILES. The source made the active and inactive calls. The calls are words filed in the database; no cut-off is given here.

The compound `NC(=O)NOc1cc2c(c3ccccc13)[C@H](CCl)CN2C(=O)c1cc2cc(NC(=O)c3cc4ccccc4[nH]3)ccc2[nH]1` gave an IC50 in the series on L1210 [1] of 1.1 nM. In addition, the Time with L1210 [2] was 33 days; with L1210 [3], 29 days; with L1210 [4], 39 days; in the series on L1210 [5], 71 days. Further, the T/C in the series with L1210 [6] is reported as 133%; in the series on L1210 [7] it was 177%; in the series on L1210 [8], 323%; in the series with L1210 [11], 152%. Moreover, the outcome in the series on L1210 [9] and with L1210 [10] was inactive.
On to `NC(=O)NOc1cc2c(c3ccccc13)[C@@H](CCl)CN2C(=O)c1cc2cc(NC(=O)c3cc4ccccc4[nH]3)ccc2[nH]1`, for which, in the series with L1210 [1], the IC50 came to 30 nM. That is a double-digit nanomolar value.
As for `CC(C)(C)OC(=O)NOc1cc2c(c3ccccc13)[C@H](CCl)CN2C(=O)c1cc2cc(NC(=O)c3cc4ccccc4[nH]3)ccc2[nH]1`, the concentration for half-maximal inhibition (IC50) with L1210 [1] came out at 0.1 nM. For the same compound, the Time with L1210 [12] was 50 days; in the series with L1210 [13], 58 days; in the series on L1210 [14], 69 days; in the series on L1210 [2], 86 days. In addition, the T/C in the series with L1210 [15] is given as 225%; in the series on L1210 [16], 265%; in the series with L1210 [17] it was 315%; with L1210 [11] it was 389%.
As for `COc1c(O)c2c(c3cc(C(=O)N4CCc5c4c(O)c(OC)c4[nH]c(C(=O)N6C[C@H]7C[C@@]78C6=CC(=O)c6[nH]cc(C)c68)cc54)[nH]c13)CCN2C(N)=O` [(+)-CC-1065], the half-inhibitory concentration (IC50) in the series with L1210 [1] worked out at 0.02 nM.
With `COC(=O)NOc1cc2c(c3ccccc13)[C@H](CCl)CN2C(=O)c1cc2cc(NC(=O)c3cc4ccccc4[nH]3)ccc2[nH]1`, the concentration for half-maximal inhibition (IC50) with L1210 [1] amounted to 0.5 nM. Further, the Time worked out at 24 days in the series on L1210 [12]; 29 days in the series with L1210 [13]; 28 days with L1210 [14]; 27 days with L1210 [2]; 32 days in the series on L1210 [18]. The T/C in the series on L1210 [15] was 110%; in the series with L1210 [16], 133%; in the series with L1210 [19] it was 145%; in the series on L1210 [17] it was 126%; with L1210 [11] it was 122%. Further, the outcome in the series with L1210 [10], in the series with L1210 [20], with L1210 [21], in the series on L1210 [22] and with L1210 [23] was inactive.
In turn, `CC(C)(C)C(=O)NOc1cc2c(c3ccccc13)[C@H](CCl)CN2C(=O)c1cc2cc(NC(=O)c3cc4ccccc4[nH]3)ccc2[nH]1` displayed an IC50 in the series with L1210 [1] of 0.08 nM. Moreover, the half-life in series [24] is 6 h.
On to `CN(Oc1cc2c(c3ccccc13)[C@@H](CCl)CN2C(=O)c1cc2cc(NC(=O)c3cc4ccccc4[nH]3)ccc2[nH]1)C(=O)OC(C)(C)C`, for which the IC50 with L1210 [1] is 30 nM.
In turn, `O=C(Nc1ccc2[nH]c(C(=O)N3C[C@@H](CCl)c4c3cc(O)c3ccccc43)cc2c1)c1cc2ccccc2[nH]1` [SECO-CBI-INDOLE] showed a concentration for half-maximal inhibition (IC50) in the series with L1210 [1] of 0.03 nM. The Time in the series with L1210 [12] was determined as 42 days; with L1210 [13], 51 days; in the series with L1210 [14] it was 78 days; in the series on L1210 [2] it was 73 days. Also, the T/C in the series on L1210 [15] is given as 192%; in the series with L1210 [16] it was 230%; with L1210 [17] it was 352%; in the series on L1210 [11], 333%.
In the series with L1210 [1], `CN(Oc1cc2c(c3ccccc13)[C@H](CCl)CN2C(=O)c1cc2cc(NC(=O)c3cc4ccccc4[nH]3)ccc2[nH]1)C(=O)OC(C)(C)C` gave a half-maximal inhibitory concentration (IC50) of 0.9 nM.
For `O=C(Nc1ccc2[nH]c(C(=O)N3C[C@H](CCl)c4c3cc(O)c3ccccc43)cc2c1)c1cc2ccccc2[nH]1`, the 50% inhibitory concentration (IC50) in the series on L1210 [1] was determined as 0.9 nM.
`CC(C)(C)C(=O)NOc1cc2c(c3ccccc13)[C@@H](CCl)CN2C(=O)c1cc2cc(NC(=O)c3cc4ccccc4[nH]3)ccc2[nH]1` had a half-maximal inhibitory concentration (IC50) in the series on L1210 [1] of 3.5 nM.
Consider `COC(=O)NOc1cc2c(c3ccccc13)[C@@H](CCl)CN2C(=O)c1cc2cc(NC(=O)c3cc4ccccc4[nH]3)ccc2[nH]1`, for which, in the series with L1210 [1], the midpoint of inhibition, the IC50, lay at 9 nM.
Same read-out and setting: the value for `CC(C)(C)OC(=O)NOc1cc2c(c3ccccc13)[C@@H](CCl)CN2C(=O)c1cc2cc(NC(=O)c3cc4ccccc4[nH]3)ccc2[nH]1` was 4 nM.
